The record followed here is ChEMBL document CHEMBL1150680, “Anti-inflammatory constituents and new pterocarpanoid of Crotalaria pallida” (J Nat Prod, 2003).

The test system of data set [1] is RAW264.7. The data set is described as follows: Antiinflammatory activity in LPS-stimulated mouse RAW264.7 cells assessed as inhibition of nitric oxide production pretreated 1 hr before LPS challenge. In kind it is functional, cell-based. In outline: (§1)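 RAW 264.7 mouse macrophage-like cells in DMEM with 10% FCS, plated at 2 × 10⁵ cells/well and adhered overnight. Pretreated with test drug or DMSO (final ≤0.5%) for 1 h at 37 °C, then stimulated with LPS (E. coli 0111:B4, 1 μg/mL) for 24 h. Nitrite in the medium was measured by Griess reaction (A550) against a NaNO₂ standard curve. Mean ± SEM, n = 3.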

The subject of data set [2] is N9. The data set is described as follows: Antiinflammatory activity in LPS/IFN-gamma-stimulated mouse N9 cells assessed as inhibition of nitric oxide production pretreated 1 hr before LPS/IFNgamma challenge.
A short description of data set [3]: Antiinflammatory activity in fMLP/cytochalasin B stimulated rat neutrophils assessed as inhibition of beta-glucuronidase release preincubated for 10 mins measured 45 mins after fMLP/cytochalasin B challenge. In kind it is functional, cell-based. Conditions: Neutrophil. In outline: (§2)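 Rat blood neutrophils were isolated in EDTA by dextran sedimentation, Ficoll-Hypaque and hypotonic lysis, then suspended in HBSS at 1 × 10⁷ cells/mL. Preincubated 10 min at 37 °C with drug or DMSO (final ≤0.5%), then challenged with fMLP (1 μM)/cytochalasin B (5 μg/mL). After 45 min, supernatant lysozyme and β-glucuronidase were expressed as percent of the Triton X-100 total content.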

Data set [4] can be described thus: Antiinflammatory activity in fMLP/cytochalasin B stimulated rat neutrophils assessed as inhibition of beta-glucuronidase release at 10 uM preincubated for 10 mins measured 45 mins after fMLP/cytochalasin B challenge relative to control. In kind it is functional, Neutrophil. Details: Activity: scale not given: the % may be the effect or the level left. Summed up:
as §2

The nature of data set [5]: Antiinflammatory activity in fMLP/cytochalasin B stimulated rat neutrophils assessed as inhibition of beta-glucuronidase release at 1 ug/ml preincubated for 10 mins measured 45 mins after fMLP/cytochalasin B challenge relative to control. Particulars: in the assay text read “1 uM” for “1 ug/ml”. Details: scale not given: the % may be the effect or the level left. In kind it is functional, Neutrophil. Summed up: as §2

Data set [6] is described as follows: Antiinflammatory activity in fMLP/cytochalasin B stimulated rat neutrophils assessed as beta-glucuronidase release at 10 uM preincubated for 10 mins measured 45 mins after fMLP/cytochalasin B challenge relative to control. In kind it is functional, Neutrophil. Summed up: as §2
Data set [7] is described as follows: Antiinflammatory activity in fMLP/cytochalasin B stimulated rat neutrophils assessed as beta-glucuronidase release at 1 ug/ml preincubated for 10 mins measured 45 mins after fMLP/cytochalasin B challenge relative to control. In kind it is functional, Neutrophil. Particulars: in the assay text read “1 uM” for “1 ug/ml”. In outline:
as §2

Data set [8] can be described thus: Antiinflammatory activity in fMLP/cytochalasin B stimulated rat neutrophils assessed as beta-glucuronidase release at 3 ug/ml preincubated for 10 mins measured 45 mins after fMLP/cytochalasin B challenge relative to control. Conditions: in the assay text read “3 uM” for “3 ug/ml”. In kind it is functional, Neutrophil. Summed up:
as §2

Data set [9] in a line: Antiinflammatory activity in fMLP/cytochalasin B stimulated rat neutrophils assessed as lysozyme release at 10 uM preincubated for 10 mins measured 45 mins after fMLP/cytochalasin B challenge relative to control. In kind it is functional, Neutrophil. Summed up: as §2
Data set [10] in a line: Antiinflammatory activity in fMLP/cytochalasin B stimulated rat neutrophils assessed as lysozyme release at 1 ug/ml preincubated for 10 mins measured 45 mins after fMLP/cytochalasin B challenge relative to control. Conditions: in the assay text read “1 uM” for “1 ug/ml”. In kind it is functional, Neutrophil. In outline:
as §2

Data set [11] can be described thus: Antiinflammatory activity in fMLP/cytochalasin B stimulated rat neutrophils assessed as lysozyme release at 3 ug/ml preincubated for 10 mins measured 45 mins after fMLP/cytochalasin B challenge relative to control. In kind it is functional, Neutrophil. Particulars: in the assay text read “3 uM” for “3 ug/ml”. In outline: as §2
Data set [12] can be described thus: Antiinflammatory activity in fMLP/cytochalasin B stimulated rat neutrophils assessed as inhibition of lysozyme release at 10 uM preincubated for 10 mins measured 45 mins after fMLP/cytochalasin B challenge relative to control. In kind it is functional. Conditions: Neutrophil. Summed up: as §2
Data set [13] in a line: Antiinflammatory activity in fMLP/cytochalasin B stimulated rat neutrophils assessed as inhibition of lysozyme release at 3 ug/ml preincubated for 10 mins measured 45 mins after fMLP/cytochalasin B challenge relative to control. In kind it is functional. Particulars: Neutrophil. Summed up: as §2
The nature of data set [14]: Antiinflammatory activity in fMLP/cytochalasin B stimulated rat neutrophils assessed as inhibition of lysozyme release preincubated for 10 mins measured 45 mins after fMLP/cytochalasin B challenge. In kind it is functional, cell-based. Particulars: Neutrophil. In outline:
as §2

Data set [15] concerns RAW264.7. The data set is described as follows: Antiinflammatory activity in LPS-stimulated mouse RAW264.7 cells assessed as inhibition of nitric oxide production at 3 uM pretreated 1 hr before LPS challenge relative to control. In kind it is functional. In outline:
as §1

The test system of data set [16] is RAW264.7. Nature of the data set: Antiinflammatory activity in LPS-stimulated mouse RAW264.7 cells assessed as inhibition of nitric oxide production at 10 uM pretreated 1 hr before LPS challenge relative to control. In kind it is functional. Summed up: as §1
Data set [17] has as its system RAW264.7. Nature of the data set: Antiinflammatory activity in LPS-stimulated mouse RAW264.7 cells assessed as inhibition of nitric oxide production at 30 uM pretreated 1 hr before LPS challenge relative to control. In kind it is functional. In outline: as §1
Data set [18] relates to N9. The data set is described as follows: Antiinflammatory activity in LPS/IFN-gamma-stimulated mouse N9 cells assessed as inhibition of nitric oxide production at 3 uM pretreated 1 hr before LPS/IFNgamma challenge relative to control. In kind it is functional. In outline:
(§3)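 N9 murine microglial line in Iscove's modified DMEM with 5% heat-inactivated FCS, 8 × 10⁴ cells/well. Pretreated for 1 h at 37 °C with drug or DMSO (final ≤0.5%), then stimulated with LPS (10 ng/mL) plus IFN-γ (10 unit/mL) for 24 h. Medium nitrite was read by Griess reaction at 550 nm with a NaNO₂ standard. Mean ± SEM, n = 3.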

Data set [19] concerns N9. Nature of the data set: Toxicity in LPS/IFN-gamma-stimulated mouse N9 cells assessed as LDH release at 30 uM. Conditions: n9, 30 µM. In kind it is cell-based. Summed up:
(§4)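 Cytotoxicity in LPS-stimulated RAW 264.7 or LPS/IFN-γ-stimulated N9 cultures, assessed by LDH release assay and trypan blue exclusion.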

The subject of data set [20] is RAW264.7. Nature of the data set: Toxicity in LPS-stimulated mouse RAW264.7 cells assessed as LDH release at 30 uM. In kind it is cell-based. Particulars: raw264.7, 30 µM. Summed up:
as §4

For data set [21], the system named is N9. Nature of the data set: Antiinflammatory activity in LPS/IFN-gamma-stimulated mouse N9 cells assessed as inhibition of nitric oxide production at 10 uM pretreated 1 hr before LPS/IFNgamma challenge relative to control.
The nature of data set [22]: Antiinflammatory activity in fMLP/cytochalasin B stimulated rat neutrophils assessed as inhibition of beta-glucuronidase release at 3 uM preincubated for 10 mins measured 45 mins after fMLP/cytochalasin B challenge relative to control. Details: scale not given: the % may be the effect or the level left.
Data set [23] in a line: Antiinflammatory activity in fMLP/cytochalasin B stimulated rat neutrophils assessed as inhibition of beta-glucuronidase release at 30 uM preincubated for 10 mins measured 45 mins after fMLP/cytochalasin B challenge relative to control. In kind it is functional. Conditions: Neutrophil, read-out: INH. In outline: as §2
A short description of data set [24]: Antiinflammatory activity in fMLP/cytochalasin B stimulated rat neutrophils assessed as beta-glucuronidase release at 30 uM preincubated for 10 mins measured 45 mins after fMLP/cytochalasin B challenge relative to control. In kind it is functional, Neutrophil. In outline:
as §2

Data set [25] can be described thus: Antiinflammatory activity in fMLP/cytochalasin B stimulated rat neutrophils assessed as lysozyme release at 30 uM preincubated for 10 mins measured 45 mins after fMLP/cytochalasin B challenge relative to control. In kind it is functional, Neutrophil. In outline: as §2
Data set [26] in a line: Antiinflammatory activity in fMLP/cytochalasin B stimulated rat neutrophils assessed as inhibition of lysozyme release at 30 uM preincubated for 10 mins measured 45 mins after fMLP/cytochalasin B challenge relative to control. In kind it is functional. Conditions: Neutrophil. In outline: as §2
For data set [27], the system named is N9. The data set is described as follows: Antiinflammatory activity in LPS-stimulated mouse N9 cells assessed as inhibition of nitric oxide production at 1 uM pretreated 1 hr before LPS challenge relative to control. In kind it is functional. In outline:
as §3

SMILES strings stand for the structures.

For `CC(=N)NCc1cccc(CN)c1` [1400W], the half-inhibitory concentration (IC50) in data set [1] came out at 2.3 µM; in [2], 3.6 µM.
In the case of `CN1CCN(CCCN2c3ccccc3Sc3ccc(C(F)(F)F)cc32)CC1` [TRIFLUOPERAZINE], the IC50 in data set [3] is 12.2 µM.
In the case of `C=C(C)c1cc2c3c(ccc2o1)[C@@H]1COc2cc(O)ccc2[C@@H]1O3` [CROTAFURAN A], the Activity in [4] was determined as 55.8%; in [5], 6.9%; in data set [6] it was 16.5%; in data set [7] it was 34.7%; in data set [8], 24.8%; in data set [9] it was 23.6%. For the same compound, the Activity in [10] is 54.2%; in data set [11], 46.9%; in [19], “Toxic”; in [20] it was “Toxic”; in data set [22], 33.4%. The figures for the IC50 in [3], in [14] and in data set [1] were 7.8 µM, 9.5 µM and 23 µM, respectively. Also, the inhibition at 10 µM stood at 56.2% in data set [12], 20.6% in data set [16] and 45.6% in data set [21]. Further, in data set [13], the inhibition at 3 µg/mL turned out to be 14%. For the same compound, the inhibition at 3 µM in data set [15] was -5.1%; in data set [18] it was 15.4%. Besides, in data set [17], the inhibition at 30 µM came to 59.5%.
Consider `CC(=O)c1cc2c3c(ccc2o1)[C@@H]1COc2cc(O)ccc2[C@@H]1O3` [CROTAFURAN B], for which the inhibition at 10 µM in data set [4] (Rattus norvegicus, Neutrophil) was -0.9%; in [12], -7.8%; in [16] it was 25.6%; in data set [21] it was 50.4%. Also, the inhibition at 30 µM in [23] was 5.1%; in [26] it was -0.4%; in data set [17] it was 64.4%. The Activity was 37.7% in [6]; 35.3% in [24]; 58.9% in data set [9]; 55.1% in [25]; “Toxic” in data set [19]; “Toxic” in data set [20]. The inhibition at 3 µM was determined as 3.2% in data set [15] and 29% in data set [18]. In addition, the IC50 in [1] stood at 19 µM; in data set [2], 9.4 µM. Besides, the inhibition at 1 µM in data set [27] is 4.2%.
